The values that follow come from ChEMBL document CHEMBL1143862, “Backbone cyclic peptidomimetic melanocortin-4 receptor agonist as a novel orally administrated drug lead for treating obesity” (J Med Chem, 2008).

Numbered stars: 1 amine (or outer) side, 2 acyl side, 3 side chain; on linkers, the order of the positions; unused ones are H or OH. Bridge positions count the residues as written; N and C are the ends. Square brackets hold non-standard residues; d marks the D form. Peptide text beside a SMILES is read from it. NGly(3-aminopropyl) = O=C(CN(CCCN[*:3])[*:1])[*:2]; N(2-Aminoethyl)Gly = O=C(CN(CCN[*:3])[*:1])[*:2]; Adipoyl = O=C(CCCCC(=O)[*:2])[*:1]; Suc = O=C(CCC(=O)[*:2])[*:1]

Series [1] deals with Melanocortin receptor 3 (Mus musculus, UniProt P33033). Briefly: Agonist activity at mouse MC3R expressed in HEK293 cells. The format is functional, cell-based. An outline of the steps:
(§1)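 HEK-293 cells stably expressing each melanocortin receptor were transfected with a CRE/β-galactosidase reporter. At 48 h post-transfection, cells were stimulated for 6 h with peptide (10^-4 to 10^-12 M) or 10^-4 M forskolin in DMEM containing 0.1 mg/mL BSA and 0.1 mM IBMX. Lysates were read with ONPG at OD 405 and normalized to protein (OD 595) and to forskolin response. Efficacy is expressed relative to NDP-MSH maximal stimulation.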

Series [2] has as its target Melanocortin receptor 4 (Mus musculus, UniProt P56450). Briefly: Agonist activity at mouse MC4R expressed in HEK293 cells. Format: functional, cell-based. In short, it runs like this: as §1
The target of series [3] is Melanocortin receptor 5 (Mus musculus, UniProt P41149). Briefly: Agonist activity at mouse MC5R expressed in HEK293 cells. Format: functional, cell-based. An outline of the steps: as §1
Sequence of Melanocortin receptor 5 (P41149 whole entry): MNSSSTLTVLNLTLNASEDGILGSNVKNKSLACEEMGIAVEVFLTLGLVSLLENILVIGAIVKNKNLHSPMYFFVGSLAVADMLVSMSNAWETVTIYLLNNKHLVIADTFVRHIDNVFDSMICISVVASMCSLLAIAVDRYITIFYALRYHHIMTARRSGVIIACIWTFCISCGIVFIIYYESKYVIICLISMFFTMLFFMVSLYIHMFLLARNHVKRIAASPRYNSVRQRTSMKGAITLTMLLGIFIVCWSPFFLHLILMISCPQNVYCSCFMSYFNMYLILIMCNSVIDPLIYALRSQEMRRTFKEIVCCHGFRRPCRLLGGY
Series [4] is described as follows: Permeability across human Caco-2 cells. The format is ADME, cell-based. In short, it runs like this:
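Caco-2 cells (passage 60–66) were seeded on 0.4 µm polycarbonate inserts and used 21–23 days later at stable TEER (300–500 Ωcm²). After 30 min buffer pre-incubation at 37 °C with shaking, compound was added apically.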

The target in series [5] is Melanocyte-stimulating hormone receptor (Mus musculus, UniProt Q01727). The experiment in a line: Agonist activity at mouse MC1R expressed in HEK293 cells. The format is functional, cell-based. In short, it runs like this: as §1
Sequence of Melanocyte-stimulating hormone receptor (Q01727 whole entry): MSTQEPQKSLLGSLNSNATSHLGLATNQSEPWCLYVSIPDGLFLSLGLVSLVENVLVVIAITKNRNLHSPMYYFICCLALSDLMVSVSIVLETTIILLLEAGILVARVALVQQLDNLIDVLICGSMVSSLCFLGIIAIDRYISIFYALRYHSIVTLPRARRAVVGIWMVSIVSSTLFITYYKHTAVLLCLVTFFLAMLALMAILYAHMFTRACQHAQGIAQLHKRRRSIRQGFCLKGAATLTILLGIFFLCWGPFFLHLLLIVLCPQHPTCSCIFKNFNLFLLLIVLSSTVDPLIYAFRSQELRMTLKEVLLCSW
In series [6] the target is Melanocortin receptor 3 (Mus musculus) (UniProt P33033). Briefly: Stimulation of mouse MC3R expressed in HEK293 cells relative to NDP-MSH. Format: cell-based. An outline of the steps: as §1
Sequence of Melanocortin receptor 3 (Mus musculus) (P33033 whole entry): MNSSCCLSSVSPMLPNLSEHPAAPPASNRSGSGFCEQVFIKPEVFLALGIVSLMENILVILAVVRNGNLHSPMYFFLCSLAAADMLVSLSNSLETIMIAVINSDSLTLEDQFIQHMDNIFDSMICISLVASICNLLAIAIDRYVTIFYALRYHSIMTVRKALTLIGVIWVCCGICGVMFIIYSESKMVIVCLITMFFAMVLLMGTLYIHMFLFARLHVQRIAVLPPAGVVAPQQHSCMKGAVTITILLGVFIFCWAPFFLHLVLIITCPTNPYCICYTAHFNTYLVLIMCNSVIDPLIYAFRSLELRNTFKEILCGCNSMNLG
Series [7] addresses Melanocortin receptor 4 (Mus musculus) (UniProt P56450). The experiment in a line: Stimulation of mouse MC4R expressed in HEK293 cells relative to NDP-MSH. The format is cell-based. In short, it runs like this: as §1
For series [8], the target named is Melanocortin receptor 5 (Mus musculus) (UniProt P41149). The experiment in a line: Stimulation of mouse MC5R expressed in HEK293 cells relative to NDP-MSH. Format: cell-based. An outline of the steps:
as §1

For series [9], the target named is Melanocyte-stimulating hormone receptor (Mus musculus) (UniProt Q01727). The experiment in a line: Stimulation of mouse MC1R expressed in HEK293 cells relative to NDP-MSH. The format is cell-based. An outline of the steps:
as §1

A short description of series [10]: Half life in Wistar rat plasma at 1 mg/kg, iv and 10 mg/kg, po. The format is ADME, organism-based. In short, it runs like this: (§2)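 Conscious male Wistar rats with a jugular vein cannula implanted 24 h beforehand received peptide dissolved in water, as an iv bolus of 1 mg/kg (n = 5) or orally at 10 mg/kg (n = 2). Heparinized blood was sampled at several times up to 24 h. Plasma was separated at 4 °C, stored at -70 °C and analysed by HPLC-MS. Parameters came from noncompartmental analysis.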

Series [11] in a line: AUC in Wistar rat plasma at 1 mg/kg, iv and 10 mg/kg, po. Format: ADME, organism-based. An outline of the steps: as §2
A short description of series [12]: Volume of distribution at steady state in Wistar rat plasma at 1 mg/kg, iv and 10 mg/kg, po. The conditions noted are these: read-out: Vdss. Format: ADME, organism-based. An outline of the steps:
as §2

Series [13] can be described thus: Cmax in Wistar rat plasma at 1 mg/kg, iv. The format is ADME, organism-based. On the set-up: dose 1 mg/kg, route intravenous. An outline of the steps: as §2
Series [14] is described as follows: Cmax in Wistar rat plasma at 10 mg/kg, po. The format is ADME, organism-based. Also on record: dose 10 mg/kg, route oral. In short, it runs like this: as §2
A short description of series [15]: Tmax in Wistar rat plasma at 1 mg/kg, iv. Also on record: dose 1 mg/kg, route intravenous. The format is ADME, organism-based. In short, it runs like this: as §2
Series [16] can be described thus: Tmax in Wistar rat plasma at 10 mg/kg, po. Also on record: dose 10 mg/kg, route oral. The format is ADME, organism-based. In short, it runs like this:
as §2

Series [17] has as its system Rattus norvegicus. The experiment in a line: Bioavailability in Wistar rat plasma at 1 mg/kg, iv and 10 mg/kg, po. The format is ADME, organism-based. The conditions noted are these: in vivo. In short, it runs like this:
as §2

Series [18] relates to Mus musculus. The experiment in a line: Reduction of food consumption in ICR:Hsd (CD1) mouse at 0.5 mg/kg, po after 1 hr relative to control. Format: functional. On the set-up: scale not given: the % may be the effect or the level left. In short, it runs like this: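 Male ICR:Hsd (CD-1) mice, 7–8 weeks old and individually caged, were fasted 16 h and then gavaged once (5 mL/kg) with peptide at 100 µg/ml or with water vehicle (n = 24). Fixed food portions were given immediately and reweighed at 1, 2, 3, 4 and 5 h. Results are mean ± SEM, analysed by RM ANOVA with Tukey's test.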

Series [19] concerns Mus musculus. The experiment in a line: Effect on weight gain in ICR:Hsd (CD1) mouse at 0.5 mg/kg/day, po after 12 days relative to control. Format: functional. An outline of the steps:
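Mice (n = 9) were weighed daily, then given a daily oral gavage (5 mL/kg) of peptide at 100 µg/ml or water vehicle. Weight change from day 0 was expressed as mean ± SEM and compared with controls by Student's t-test.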

The nature of series [20]: Biodistribution in rat brain at 10 mg/kg, po after 8 hrs. The format is ADME, organism-based. On the set-up: dose 10 mg/kg, route oral. Particulars: read-out: Drug uptake. An outline of the steps: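 Rats were dosed at 10 mg/kg, iv or po. Brain was collected 8 h after dosing and extracted by a single protein precipitation (90% acetonitrile/10% formic acid, then 50 mM ammonium formate). Peptide was quantified by validated LC-MS/MS and expressed as […] tissue.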

The nature of series [21]: Elimination half life in rat. The conditions noted are these: plasma. Format: ADME, tissue-based. In short, it runs like this:
as §2

Series [22] deals with Melanocortin receptor 4 (Homo sapiens, UniProt P32245). Briefly: Displacement of [125I]NDP-alpha-MSH from MC4R. A general note: Displacement assays read how much labelled ligand stays bound in the presence of the test substance.
Sequence of Melanocortin receptor 4 (Homo sapiens, UniProt P32245) (P32245 whole entry): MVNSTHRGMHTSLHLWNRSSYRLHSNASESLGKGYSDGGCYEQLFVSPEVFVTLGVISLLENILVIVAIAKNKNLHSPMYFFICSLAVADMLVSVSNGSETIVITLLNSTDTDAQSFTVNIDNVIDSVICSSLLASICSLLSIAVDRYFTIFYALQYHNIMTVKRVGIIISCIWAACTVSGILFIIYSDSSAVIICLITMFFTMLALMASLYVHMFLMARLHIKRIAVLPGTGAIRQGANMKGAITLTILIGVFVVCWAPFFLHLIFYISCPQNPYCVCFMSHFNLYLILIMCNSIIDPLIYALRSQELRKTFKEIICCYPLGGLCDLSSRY

Sequence of Melanocortin receptor 5 (Mus musculus) (P41149 whole entry): as the sequence (P41149 whole entry) above
Sequence of Melanocortin receptor 3 (P33033 whole entry): as the sequence (P33033 whole entry) above
Sequence of Melanocortin receptor 4 (Mus musculus, UniProt P56450) (P56450 whole entry): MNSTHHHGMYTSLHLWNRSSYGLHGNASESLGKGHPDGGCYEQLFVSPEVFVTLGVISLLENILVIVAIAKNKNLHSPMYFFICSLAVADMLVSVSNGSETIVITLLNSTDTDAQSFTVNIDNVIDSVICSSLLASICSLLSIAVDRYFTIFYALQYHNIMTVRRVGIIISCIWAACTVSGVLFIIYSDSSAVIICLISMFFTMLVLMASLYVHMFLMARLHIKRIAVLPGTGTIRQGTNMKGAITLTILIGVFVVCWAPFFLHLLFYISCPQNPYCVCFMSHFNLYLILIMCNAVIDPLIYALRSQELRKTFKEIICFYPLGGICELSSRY
Sequence of Melanocortin receptor 4 (Mus musculus) (P56450 whole entry): as above
Sequence of Melanocyte-stimulating hormone receptor (Mus musculus) (Q01727 whole entry, looked up): as the sequence (Q01727 whole entry) above

By EC50 is commonly meant the concentration giving half of the maximal effect. By Papp is commonly meant the rate of passage across a membrane or cell layer, normalised by area and donor concentration. With `N=C(N)NCCC[C@@H]1NC(=O)[C@@H](Cc2ccccc2)NC(=O)[C@H](Cc2ccccc2)NC(=O)CCCC(=O)NCCN(CC(N)=O)C(=O)[C@H](Cc2c[nH]c3ccccc23)NC1=O`, the EC50 in series [1] was found to be 1460 nM; in series [2], 18 nM; in series [3], 20 nM; in [5], 120 nM. In series [4], this compound displayed a Papp of 21 ×10⁻⁶ cm/s. The Efficacy in series [6], in series [7], in series [8] and in [9] was 100% each time.

For the compound `OC[C@@H](O)[C@@H](O)[C@H](O)[C@H](O)CO` [MANNITOL], in series [4], the Papp was determined as 2.05 ×10⁻⁶ cm/s.

Consider `N=C(N)NCCC[C@@H]1NC(=O)[C@@H](Cc2ccccc2)NC(=O)[C@H](Cc2ccccc2)NC(=O)CCCCC(=O)NCCCN(CC(N)=O)C(=O)[C@H](Cc2c[nH]c3ccccc23)NC1=O` (F[dF]RW[NGly(3-aminopropyl)]-NH2; linker N-5 via Adipoyl), for which the concentration for a half-maximal effect (EC50) came to 7750 nM in series [1], 5 nM in series [2], 26 nM in [3] and 240 nM in series [5]. In [4], this compound registered a Papp of 19 ×10⁻⁶ cm/s. Moreover, the Efficacy in [6], in [7], in [8] and in [9] was 100% each time.

In series [4], `CC(C)NCC(O)COc1cccc2ccccc12` (stereo not given) [PROPRANOLOL] gave a Papp of 25 ×10⁻⁶ cm/s.

In series [4], `N=C(N)NCCC[C@H](NC(=O)[C@H](Cc1c[nH]c2ccccc12)NC(=O)CN)C(=O)N[C@H](Cc1ccccc1)C(=O)N[C@@H](Cc1ccccc1)C(=O)O` came in with a Papp of 12 ×10⁻⁶ cm/s.

With `N=C(N)NCCC[C@@H]1NC(=O)[C@@H](Cc2ccccc2)NC(=O)[C@H](Cc2ccccc2)NC(=O)CCC(=O)NCCCN(CC(N)=O)C(=O)[C@H](Cc2c[nH]c3ccccc23)NC1=O` (F[dF]RW[NGly(3-aminopropyl)]-NH2; linker N-5 via Suc), the EC50 in [1] is 1260 nM; in [2], 4 nM; in series [3], 2 nM; in [5], 28 nM. The compound further gave a Papp in [4] of 18.8 ×10⁻⁶ cm/s. The Efficacy in [6], in [7], in series [8] and in series [9] was 100% throughout.

As usually defined, the half-life is the time needed for the level to fall by half in the phase considered. The term AUC denotes concentration integrated over time. What is called Cmax is the maximum level reached in the sampled fluid or tissue. As usually defined, the Tmax is the time from dosing to the highest level. Take `N=C(N)NCCC[C@@H]1NC(=O)[C@@H](Cc2ccccc2)NC(=O)[C@H](Cc2ccccc2)NC(=O)CCC(=O)NCCN(CC(N)=O)C(=O)[C@H](Cc2c[nH]c3ccccc23)NC1=O` (F[dF]RW[N(2-Aminoethyl)Gly]-NH2; linker N-5 via Suc): the EC50 is 770 nM in series [1], 4 nM in [2], 7 nM in series [3] and 64 nM in series [5]. This compound also gave a Papp in [4] of 17.8 ×10⁻⁶ cm/s. Moreover, the figures for the half-life in series [10] and in series [21] were > 105 min and 100 min, respectively. The compound also gave an exposure (AUC) in [11] of 416 ng·h/mL. Also, the Vd in [12] was 2.1 L/kg. For the same compound, the Cmax in series [13] was 977 ng/mL; in series [14], 202 ng/mL. Also, the Tmax in series [15] was 5 min; in series [16], 37 min. The same compound yielded a F in [17] of 8.5%. For the same compound, the Activity in [18] is 46%; in series [19] it was 2.8%. Besides, the concentration at 8 h in [20] is 4700 ng/g. Moreover, the Efficacy in series [6], in series [7], in [8] and in series [9] was 100% throughout.

Broadly, the IC50 is the concentration that gives 50% inhibition. Turning to `N=C(N)NCCC[C@@H]1NC(=O)[C@@H](Cc2ccccc2)NC(=O)[C@H](Cc2ccccc2)NC(=O)c2ccccc2C(=O)NCCN(CC(N)=O)C(=O)[C@H](Cc2c[nH]c3ccccc23)NC1=O`, the IC50 in [22] amounted to 100 nM. For the same compound, the EC50 in series [1] worked out at 20500 nM; in series [2], 150 nM; in [3], 390 nM; in series [5] it was 550 nM. In addition, the Efficacy in series [6], in series [7], in series [8] and in series [9] was 100% each time.
